pKd: −log10 of the molar value. The source made the active and inactive calls. The rule behind the calls is not given here.
Assays:
[1] = Octanol-water partition coefficient, logD of the compound at pH 7.4 incubated for 1.5 hrs by shake flask based LC-UV/MS analysis; assay type: physicochemical; settings: pH 7.4, 1.5 h, 1.5 h
Summary of the method: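 CAMDIS shake-flask variant. 10 mM DMSO stock is diluted into 25 mM phosphate pH 7.4 over a 1-octanol-impregnated PVDF membrane and shaken 1.5 h at 21 °C, at two octanol/buffer ratios, in triplicate. Remaining aqueous concentration is read by LC/MS; logD comes from the difference with and without octanol.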

Monoglyceride lipase = biological target: T1, Monoglyceride lipase (Rattus norvegicus, UniProt Q8R431); experiment: Binding affinity to rat MAGL assessed as equilibrium dissociation constant by SPR analysis
T1 sequence (Q8R431 whole entry): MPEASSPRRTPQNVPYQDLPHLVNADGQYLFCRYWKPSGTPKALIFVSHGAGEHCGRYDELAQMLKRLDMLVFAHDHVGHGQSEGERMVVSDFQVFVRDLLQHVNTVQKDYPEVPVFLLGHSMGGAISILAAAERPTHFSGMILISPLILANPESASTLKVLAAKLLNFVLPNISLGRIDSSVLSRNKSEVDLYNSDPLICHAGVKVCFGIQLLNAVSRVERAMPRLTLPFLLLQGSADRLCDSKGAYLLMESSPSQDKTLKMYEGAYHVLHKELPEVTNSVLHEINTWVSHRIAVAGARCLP
Summary of the method: (§1)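 Human or rat MAGL was immobilized by amine coupling without ethanolamine quenching. Runs were done at 18 °C in 10 mM HEPES, 150 mM NaCl, 0.05% P20, 50 µM EDTA, pH 7.4, with 1% DMSO. Single-cycle kinetics used five concentrations, top 1 µM in 2-fold steps, at 30 µL/min, giving kon, koff and Kd.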

human P-gp = experiment: Apparent permeability across apical to basolateral side in pig LLC-PK1 cells expressing human P-gp; assay type: ADME, cell-based, Sus scrofa
Summary of the method: (§2)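 LLC-PK1 porcine kidney cells transfected with human or mouse P-gp were grown as polarized monolayers on filter membranes. Compound was dosed to the apical side and receiver appearance followed over 3 h at 37 °C. A→B Papp was measured with the P-gp inhibitor zosuquidar present at 1 µM.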

mouse P-gp = experiment: Apparent permeability across apical to basolateral side in pig LLC-PK1 cells expressing mouse P-gp; assay type: ADME, cell-based, Sus scrofa; summary of the method: as §2
[2] = Volume of distribution at steady state in Wistar rat at 1 mg/kg, iv measured upto 24 hrs by LC-MS/MS analysis; assay type: ADME, organism-based; settings: in vivo, read-out: Vdss
Summary of the method: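 Male Wistar rats (N = 3) received a single 1 mg/kg i.v. dose as a solution in NMP/0.9% NaCl (30:70, 2 mL/kg). Blood was drawn at 0.083, 0.25, 0.5, 1, 2, 4, 7 and 24 h onto K2EDTA, and plasma was separated by centrifugation at 3000g for 15 min at 4 °C. Concentrations were measured by LC-MS/MS, and Vss was derived by noncompartmental analysis.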

[3] = Half-life in Wistar rat at 10 mg/kg, ip […] by LC-MS/MS analysis; assay type: ADME, organism-based; settings: in vivo
Summary of the method: (§3)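 Male Wistar rats, single dose. i.v. in NMP/0.9% NaCl 30:70; p.o. and i.p. in NMP/HPMC/diisooctyl sulfosuccinate 10:90; 3 per i.v./p.o. group, 6 i.p. K2EDTA plasma sampled 0.083–7 h, plus 24 h for i.v./p.o.; brain and CSF at 1, 2, 7 h (i.p. only). LC-MS/MS, noncompartmental analysis.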

[4] = Tmax in Wistar rat at 10 mg/kg, ip measured […] by LC-MS/MS analysis; assay type: ADME, organism-based; settings: in vivo; summary of the method: as §3
[5] = AUClast in Wistar rat at 10 mg/kg, ip measured upto 24 hrs by LC-MS/MS analysis; assay type: ADME, organism-based; settings: in vivo
[6] = Oral bioavailability in Wistar rat at 5 mg/kg measured upto 24 hrs by LC-MS/MS analysis; assay type: ADME, organism-based; settings: in vivo; summary of the method: as §3
CYP2C9 = CYP2C9 (Homo sapiens, UniProt P11712); experiment: Inhibition of CYP2C9 (unknown origin) at 10 uM relative to control; assay type: ADME
CYP2D6 = CYP2D6 (Homo sapiens, UniProt P10635); experiment: Inhibition of CYP2D6 (unknown origin) at 10 uM relative to control; assay type: ADME
[7] = Average drug concentration in mouse plasma at 10 mg/kg, ip measured after 4 hrs; assay type: ADME, organism-based; settings: in vivo
Summary of the method: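 Mice received 3, 10 or 30 mg/kg i.p. The compound was dissolved in DMSO/Tween 80 (1:1) and diluted with 8 parts saline (NaCl/DMSO/TW80 80/10/10). Plasma was taken 4 h after injection and average concentrations reported.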

[8] = Drug concentration in mouse CSF at 3 mg/kg, ip measured after 4 hrs; assay type: ADME, organism-based, Cerebrospinal fluid; settings: read-out: Ct
[9] = Average drug concentration in mouse plasma at 30 mg/kg, ip measured after 8 hrs; assay type: ADME, organism-based; settings: in vivo
Summary of the method: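 In a time course, mice were injected i.p. with 30 mg/kg in NaCl/DMSO/Tween 80 (80/10/10). Average plasma levels were determined at the stated time points over 24 h.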

[10] = Drug concentration in mouse CSF at 30 mg/kg, ip measured after 8 hrs; assay type: ADME, organism-based, Cerebrospinal fluid; settings: read-out: Ct
[11] = Drug concentration in mouse CSF at 30 mg/kg, ip measured after 16 hrs; assay type: ADME, organism-based, Cerebrospinal fluid; settings: read-out: Ct
[12] = biological target: T2, Monoglyceride lipase (Rattus norvegicus) (UniProt Q8R431); experiment: Binding affinity to rat MAGL assessed as association rate constant by SPR analysis; summary of the method: as §1
T2 sequence (whole entry): T1 sequence (Q8R431 whole entry)

[13] = biological target: T3, Monoglyceride lipase (Mus musculus) (UniProt O35678); experiment: In vivo receptor occupancy at MAGL receptor in mouse at 30 mg/kg, ip measured after 2 hrs; assay type: functional, organism-based
T3 sequence (whole entry): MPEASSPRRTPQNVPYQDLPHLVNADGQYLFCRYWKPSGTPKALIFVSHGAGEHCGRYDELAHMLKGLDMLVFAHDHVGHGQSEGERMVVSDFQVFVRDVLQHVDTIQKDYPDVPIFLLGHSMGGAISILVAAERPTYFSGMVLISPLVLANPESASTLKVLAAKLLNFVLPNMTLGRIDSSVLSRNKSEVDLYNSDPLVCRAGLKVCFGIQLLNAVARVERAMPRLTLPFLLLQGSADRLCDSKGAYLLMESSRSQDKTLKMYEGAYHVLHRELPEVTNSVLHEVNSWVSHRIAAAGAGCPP
Summary of the method: (§4)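 Mice dosed 30 mg/kg i.p. in NaCl/DMSO/TW80 (80/10/10). Brain proteome was prepared at set time points over 24 h and MAGL occupancy read by activity-based protein profiling.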

[14] = biological target: T3, Monoglyceride lipase (Mus musculus); experiment: In vivo receptor occupancy at MAGL receptor in mouse at 30 mg/kg, ip measured after 24 hrs; assay type: functional, organism-based; summary of the method: as §4
Mus musculus = experiment: Antiinflammatory activity in LPS-induced CD-1 mouse neuroinflammation model assessed as decrease in brain LCN2 mRNA expression at 30 mg/kg, ip measured after 6 hrs by qRT-PCR analysis; assay type: functional, organism-based
Summary of the method: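 CD-1 mice received NaCl + vehicle, LPS (5 mg/kg) + vehicle, or LPS + inhibitor at 30 mg/kg i.p. The vehicle was NaCl/DMSO/Tween 80, 80/10/10. Mice were killed 6 h after compound dosing. LCN2 and IL1b mRNA in cortical brain lysates were quantified by droplet digital qRT-PCR.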

[15] = biological target: Fatty acid amide hydrolase (Mus musculus) (UniProt O08914); experiment: Inhibition of FAAH in mouse brain lysates at 10 uM by ABPP assay
Sequence of Fatty acid amide hydrolase (Mus musculus) (O08914 whole entry, looked up): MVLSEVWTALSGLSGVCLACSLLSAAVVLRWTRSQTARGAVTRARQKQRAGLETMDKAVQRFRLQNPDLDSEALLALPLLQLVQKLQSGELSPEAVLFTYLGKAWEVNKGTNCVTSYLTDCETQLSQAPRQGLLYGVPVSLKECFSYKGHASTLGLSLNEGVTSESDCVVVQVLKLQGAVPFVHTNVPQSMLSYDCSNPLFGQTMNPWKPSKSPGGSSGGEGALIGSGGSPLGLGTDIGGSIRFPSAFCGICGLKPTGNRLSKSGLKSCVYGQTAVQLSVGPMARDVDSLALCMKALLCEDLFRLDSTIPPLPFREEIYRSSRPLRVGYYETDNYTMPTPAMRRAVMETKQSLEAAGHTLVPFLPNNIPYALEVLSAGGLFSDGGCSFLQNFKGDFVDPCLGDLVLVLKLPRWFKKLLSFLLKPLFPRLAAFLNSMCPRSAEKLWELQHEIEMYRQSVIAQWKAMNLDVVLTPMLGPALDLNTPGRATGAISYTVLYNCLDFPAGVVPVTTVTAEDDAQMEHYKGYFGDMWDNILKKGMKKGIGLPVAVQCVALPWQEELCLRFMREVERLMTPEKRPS

Sequence of CYP2D6 (P10635 whole entry): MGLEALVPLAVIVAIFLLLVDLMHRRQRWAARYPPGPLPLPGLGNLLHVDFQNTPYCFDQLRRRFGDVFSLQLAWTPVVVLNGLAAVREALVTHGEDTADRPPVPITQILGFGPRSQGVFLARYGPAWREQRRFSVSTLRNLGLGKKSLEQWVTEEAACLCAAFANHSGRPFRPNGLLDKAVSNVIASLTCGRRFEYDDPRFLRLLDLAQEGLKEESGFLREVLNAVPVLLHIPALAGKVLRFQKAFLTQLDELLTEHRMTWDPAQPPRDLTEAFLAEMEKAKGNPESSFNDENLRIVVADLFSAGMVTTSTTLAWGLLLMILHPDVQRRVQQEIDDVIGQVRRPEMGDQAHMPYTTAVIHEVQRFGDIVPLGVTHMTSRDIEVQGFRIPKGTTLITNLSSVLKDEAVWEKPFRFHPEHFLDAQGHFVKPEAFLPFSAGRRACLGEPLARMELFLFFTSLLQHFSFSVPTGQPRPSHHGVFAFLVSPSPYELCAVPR
Sequence of CYP2C9 (P11712 whole entry): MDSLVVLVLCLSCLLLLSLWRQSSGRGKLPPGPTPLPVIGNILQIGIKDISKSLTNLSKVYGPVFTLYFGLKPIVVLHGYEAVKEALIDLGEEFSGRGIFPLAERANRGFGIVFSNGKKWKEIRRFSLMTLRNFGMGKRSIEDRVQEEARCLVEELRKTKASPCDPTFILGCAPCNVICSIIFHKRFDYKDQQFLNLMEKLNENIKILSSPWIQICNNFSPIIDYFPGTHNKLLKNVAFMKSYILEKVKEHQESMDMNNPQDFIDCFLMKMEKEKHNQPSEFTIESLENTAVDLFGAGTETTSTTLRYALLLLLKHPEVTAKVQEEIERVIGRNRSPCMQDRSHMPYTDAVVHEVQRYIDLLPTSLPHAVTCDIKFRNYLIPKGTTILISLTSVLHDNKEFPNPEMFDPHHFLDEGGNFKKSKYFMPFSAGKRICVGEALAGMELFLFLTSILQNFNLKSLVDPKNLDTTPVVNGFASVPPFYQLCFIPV

O=C1CO[C@H]2CCN(C(=O)N3CCC(Cc4ccc(C(F)(F)F)cc4)CC3)C[C@H]2N1 [listing 1 of 2 here]
logD [1]: 3.3
pKd (Monoglyceride lipase): 7.19
Papp A→B (human P-gp): 17.6 ×10⁻⁶ cm/s
Papp A→B (mouse P-gp): 24.4 ×10⁻⁶ cm/s
Vd [2]: 1.3 L/kg
half-life [3]: 2.7 h
Tmax [4]: 0.25 h
AUC(0-t) at 24 h [5]: 40200 ng·h/mL
bioavailability [6]: 115%
inhibition at 10 µM (CYP2C9): 3%
inhibition at 10 µM (CYP2D6): -12%
Cave [7]: 7496 nM
concentration at 4 h [8]: 31.2 nM
Cave [9]: 21089 nM
concentration at 8 h [10]: 346 nM
concentration at 16 h [11]: 48 nM

O=C1CO[C@H]2CCN(C(=O)N3CCC(Cc4ccc(C(F)(F)F)cc4)CC3)C[C@H]2N1 [listing 2 of 2 here]
K [12]: 2.6 10^5/M/s
Activity [13]: 96%
Activity [14]: 5%
Activity (Mus musculus): Active
inhibition [15]: inactive

Source: ChEMBL document CHEMBL6127097, “Structure-Guided Discovery of cis-Hexahydro-pyrido-oxazinones as Reversible, Drug-like Monoacylglycerol Lipase Inhibitors” (J Med Chem, 2024)
